8 compounds from ChEMBL document CHEMBL1140232, “Surprising alteration of antibacterial activity of 5"-modified neomycin against resistant bacteria” (2008) can be followed below.

≈ marks a conversion by molar mass, not a printed value.

Test [1] relates to Staphylococcus aureus. The test is described as follows: Antibacterial activity against methicillin-resistant Staphylococcus aureus ATCC 33591 after 12 to 18 hrs. Type of test: functional. The procedure, abridged: (§1)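 Broth microdilution MIC. Culture diluted with broth to an absorbance of 0.08–0.1 at 625 nm. 100 μL of this was diluted into 10 mL broth and dispensed into 96-well plates. Each well received 50 μL inoculum plus 50 μL of a 2-fold compound dilution series. Plates were incubated at 35°C for 12–18 h. MIC is the lowest concentration that inhibits growth, from at least three repeats.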

Test [2] concerns Klebsiella pneumoniae. The test is described as follows: Antibacterial activity against ampicillin-resistant and aminoglycosides-susceptible Klebsiella pneumoniae ATCC 13883 after 12 to 18 hrs. Type of test: functional. The method, boiled down:
as §1

Test [3] deals with Enterococcus faecalis. Nature of the test: Antibacterial activity against vancomycin-resistant Enterococcus faecalis ATCC 51299 expressing vanB, ant(6)-1, aac(6')-aph(2') resistant gene after 12 to 18 hrs. It counts as functional. The method, boiled down:
as §1

For test [4], the system named is Enterococcus faecalis. Nature of the test: Antibacterial activity against vancomycin-susceptible and aminoglycosides-resistant Enterococcus faecalis ATCC 29212 after 12 to 18 hrs. It counts as functional. The procedure, abridged:
as §1

For test [5], the system named is Klebsiella pneumoniae. The test is described as follows: Antibacterial activity against multidrug-resistant Klebsiella pneumoniae ATCC 700603 isolate after 12 to 18 hrs. Type of test: functional. The method, boiled down:
as §1

The test system of test [6] is Enterococcus. Nature of the test: Activity of Enterococcus APH(3')-3a.
A further test concerns Pseudomonas aeruginosa. Nature of the test: Antibacterial activity against aminoglycosides-resistant Pseudomonas aeruginosa ATCC 27853 expressing APH(3')-2b after 12 to 18 hrs. It counts as functional. The method, boiled down: as §1
In test [7] the test system is Escherichia coli. The test is described as follows: Antibacterial activity against Escherichia coli TG1 pET28a plasmid encoded for APH(3')-3a after 12 to 18 hrs. It counts as functional. The procedure, abridged: (§2)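 Broth microdilution. Bacterial suspension adjusted with broth to absorbance 0.08–0.1 at 625 nm, diluted further in broth, and mixed in wells with 2-fold serial dilutions of compound. Plates incubated at 35°C for 12–18 h. MIC is the lowest concentration inhibiting growth; each determination repeated at least three times.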

The test system of test [8] is Enterococcus. The test is described as follows: Ratio of kcat to Km of Enterococcus APH(3')-3a.
For test [9], the system named is Escherichia coli. Nature of the test: Antibacterial activity against Escherichia coli TG1 pTZ19U-3 plasmid encoded for APH(3')-1 after 12 to 18 hrs. Type of test: functional. The procedure, abridged: as §2
The subject of test [10] is Escherichia coli. The test is described as follows: Antibacterial activity against Escherichia coli TG1 pSF815 plasmid encoded for AAC(6')/APH(2') after 12 to 18 hrs. It counts as functional. The method, boiled down:
as §2

The test system of test [11] is Escherichia coli. Nature of the test: Antibacterial activity against aminoglycoside-susceptible Escherichia coli TG1 after 12 to 18 hrs. Type of test: functional. The method, boiled down:
as §2

In test [12] the test system is Staphylococcus aureus. Nature of the test: Antibacterial activity against aminoglycoside-susceptible Staphylococcus aureus ATCC 25923 after 12 to 18 hrs. Type of test: functional. The method, boiled down: as §2
Test [13] has as its system Escherichia coli. Nature of the test: Antibacterial activity against aminoglycoside-susceptible Escherichia coli ATCC 25922 after 12 to 18 hrs. It counts as functional. The procedure, abridged:
as §2

With GENTAMICIN, the minimal inhibitory concentration (MIC) – broadly, the lowest concentration that inhibits growth of the organism – was 2 µg/mL against Staphylococcus aureus [1]; 1 µg/mL in the test on Klebsiella pneumoniae [2]; above 250 µg/mL with Enterococcus faecalis [3]; 8 µg/mL in the test on Enterococcus faecalis [4]; 8 µg/mL against Klebsiella pneumoniae [5].
Consider `NCC[C@H](O)C(=O)N[C@@H]1C[C@H](N)[C@@H](O[C@H]2O[C@H](CN)[C@@H](O)[C@H](O)[C@H]2O)[C@H](O)[C@H]1O[C@H]1O[C@H](CO)[C@@H](O)[C@H](N)[C@H]1O` [AMIKACIN], for which the MIC against Staphylococcus aureus [1] was 8 µg/mL (≈ 13.7 µM); in the test with Klebsiella pneumoniae [2], 1 µg/mL (≈ 1.71 µM); against Enterococcus faecalis [3], at least 250 µg/mL; in the test with Enterococcus faecalis [4], 32 µg/mL (≈ 54.6 µM); in the test on Klebsiella pneumoniae [5], 0.5 µg/mL (≈ 0.854 µM); against Pseudomonas aeruginosa, 0.5 µg/mL (≈ 0.854 µM). The compound also showed an MIC with Escherichia coli [7] of 1 µg/mL (≈ 1.71 µM). The Km (as a rule, the substrate concentration at which the rate is half of its maximum) in the test with Enterococcus [6] worked out at 57.4 µM. The Vmax (usually the top rate of the reaction or transport when substrate is in excess) with Enterococcus [6] came out at 2.75 µmol/min/mg. The turnover number (kcat) (usually the maximal rate divided by the concentration of active sites) with Enterococcus [6] turned out to be 1.38 s⁻¹. The kcat/Km in the test on Enterococcus [8] worked out at 2.4 ×10⁴ /M/s.
`NCC(=O)NCC(=O)NC[C@H]1O[C@@H](O[C@@H]2[C@@H](O)[C@H](N)C[C@H](N)[C@H]2O[C@H]2O[C@H](CN)[C@@H](O)[C@H](O)[C@H]2N)[C@H](O)[C@@H]1O[C@H]1O[C@@H](CN)[C@@H](O)[C@H](O)[C@H]1N`: the MIC with Escherichia coli [9] was 125 µg/mL (≈ 172 µM); against Escherichia coli [10], 16 µg/mL (≈ 22 µM); against Escherichia coli [11], 16 µg/mL (≈ 22 µM); in the test with Staphylococcus aureus [1], 32 µg/mL (≈ 44 µM); with Klebsiella pneumoniae [2], 4 µg/mL (≈ 5.5 µM); in the test on Enterococcus faecalis [3], at least 250 µg/mL. The MIC is 64 µg/mL (≈ 87.9 µM) against Enterococcus faecalis [4]; 8 µg/mL (≈ 11 µM) with Klebsiella pneumoniae [5]; 2 µg/mL (≈ 2.75 µM) in the test with Staphylococcus aureus [12]; 16 µg/mL (≈ 22 µM) with Pseudomonas aeruginosa; 16 µg/mL (≈ 22 µM) against Escherichia coli [13].
For `NC[C@@H]1O[C@H](O[C@H]2[C@@H](O)[C@H](O[C@@H]3[C@@H](O)[C@H](N)C[C@H](N)[C@H]3O[C@H]3O[C@H](CN)[C@@H](O)[C@H](O)[C@H]3N)O[C@@H]2CO)[C@H](N)[C@@H](O)[C@@H]1O` [FRAMYCETIN], the minimal inhibitory concentration (MIC) with Escherichia coli [9] is at least 2000 µg/mL; against Escherichia coli [10] it was 4 µg/mL (≈ 6.51 µM); in the test on Escherichia coli [11], 4 µg/mL (≈ 6.51 µM); against Staphylococcus aureus [1] it was 125 µg/mL (≈ 203 µM); in the test with Klebsiella pneumoniae [2], 4 µg/mL (≈ 6.51 µM); in the test with Enterococcus faecalis [3], at least 250 µg/mL. Moreover, the MIC came to 64 µg/mL (≈ 104 µM) in the test with Enterococcus faecalis [4]; 16 µg/mL (≈ 26 µM) in the test with Klebsiella pneumoniae [5]; 1 µg/mL (≈ 1.63 µM) against Staphylococcus aureus [12]; 64 µg/mL (≈ 104 µM) in the test with Pseudomonas aeruginosa; 64 µg/mL (≈ 104 µM) with Escherichia coli [7]; 4 µg/mL (≈ 6.51 µM) in the test with Escherichia coli [13]. Moreover, the Km with Enterococcus [6] is 6 µM. The Vmax with Enterococcus [6] was 3.22 µmol/min/mg. The kcat with Enterococcus [6] came to 1.61 s⁻¹. Moreover, in the test on Enterococcus [8], the kcat/Km is 26.8 ×10⁴ /M/s.
In the test on Enterococcus faecalis [3], `CN[C@H](CC(C)C)C(=O)N[C@H]1C(=O)N[C@@H](CC(N)=O)C(=O)N[C@H]2C(=O)N[C@H]3C(=O)N[C@H](C(=O)N[C@H](C(=O)O)c4cc(O)cc(O)c4-c4cc3ccc4O)[C@H](O)c3ccc(c(Cl)c3)Oc3cc2cc(c3O[C@@H]2O[C@H](CO)[C@@H](O)[C@H](O)[C@H]2O[C@H]2C[C@](C)(N)[C@H](O)[C@H](C)O2)Oc2ccc(cc2Cl)[C@H]1O` [VANCOMYCIN] yielded an MIC of 125 µg/mL (≈ 86.3 µM).
Consider `CCCCCCCCCCCCCCCCCC(=O)NC[C@H]1O[C@@H](O[C@@H]2[C@@H](O)[C@H](N)C[C@H](N)[C@H]2O[C@H]2O[C@H](CN)[C@@H](O)[C@H](O)[C@H]2N)[C@H](O)[C@@H]1O[C@H]1O[C@@H](CN)[C@@H](O)[C@H](O)[C@H]1N`, for which the MIC with Escherichia coli [9] was 8 µg/mL (≈ 9.09 µM); in the test on Escherichia coli [10] it was 32 µg/mL (≈ 36.4 µM); against Escherichia coli [11], 2 µg/mL (≈ 2.27 µM); against Staphylococcus aureus [1], 4 µg/mL (≈ 4.54 µM); against Klebsiella pneumoniae [2], 8 µg/mL (≈ 9.09 µM); against Enterococcus faecalis [3] it was 8 µg/mL (≈ 9.09 µM). The minimum inhibitory concentration (MIC) against Enterococcus faecalis [4] was 4 µg/mL (≈ 4.54 µM); against Klebsiella pneumoniae [5] it was 32 µg/mL (≈ 36.4 µM); in the test with Staphylococcus aureus [12], 4 µg/mL (≈ 4.54 µM); in the test with Pseudomonas aeruginosa, 8 µg/mL (≈ 9.09 µM); in the test on Escherichia coli [7], 2 µg/mL (≈ 2.27 µM); against Escherichia coli [13], 4 µg/mL (≈ 4.54 µM). Also, in the test with Enterococcus [6], the Km stood at 60 µM. For the same compound, in the test with Enterococcus [6], the Vmax was 0.84 µmol/min/mg. The kcat in the test on Enterococcus [6] was determined as 0.42 s⁻¹. The kcat/Km in the test with Enterococcus [8] amounted to 0.7 ×10⁴ /M/s.
`CCCCCCCCCCCCCCCC(=O)NC[C@H]1O[C@@H](O[C@@H]2[C@@H](O)[C@H](N)C[C@H](N)[C@H]2O[C@H]2O[C@H](CN)[C@@H](O)[C@H](O)[C@H]2N)[C@H](O)[C@@H]1O[C@H]1O[C@@H](CN)[C@@H](O)[C@H](O)[C@H]1N`: the MIC is 8 µg/mL (≈ 9.39 µM) against Escherichia coli [9]; 16 µg/mL (≈ 18.8 µM) in the test with Escherichia coli [10]; 2 µg/mL (≈ 2.35 µM) against Escherichia coli [11]; 2 µg/mL (≈ 2.35 µM) against Staphylococcus aureus [1]; 8 µg/mL (≈ 9.39 µM) with Klebsiella pneumoniae [2]; 4 µg/mL (≈ 4.69 µM) against Enterococcus faecalis [3]. The MIC turned out to be 2 µg/mL (≈ 2.35 µM) against Enterococcus faecalis [4]; 16 µg/mL (≈ 18.8 µM) in the test with Klebsiella pneumoniae [5]; 2 µg/mL (≈ 2.35 µM) against Staphylococcus aureus [12]; 4 µg/mL (≈ 4.69 µM) against Pseudomonas aeruginosa; 1 µg/mL (≈ 1.17 µM) in the test with Escherichia coli [7]; 4 µg/mL (≈ 4.69 µM) against Escherichia coli [13]. For the same compound, in the test on Enterococcus [6], the Michaelis constant (Km) came out at 58 µM. The Vmax with Enterococcus [6] was found to be 0.85 µmol/min/mg. The catalytic constant (kcat) in the test with Enterococcus [6] is 0.42 s⁻¹. In addition, the kcat/Km with Enterococcus [8] came to 0.72 ×10⁴ /M/s.
With `NCC(=O)NC[C@H]1O[C@@H](O[C@@H]2[C@@H](O)[C@H](N)C[C@H](N)[C@H]2O[C@H]2O[C@H](CN)[C@@H](O)[C@H](O)[C@H]2N)[C@H](O)[C@@H]1O[C@H]1O[C@@H](CN)[C@@H](O)[C@H](O)[C@H]1N`, the MIC with Escherichia coli [9] was 500 µg/mL (≈ 745 µM); against Escherichia coli [10], 8 µg/mL (≈ 11.9 µM); in the test on Escherichia coli [11], 8 µg/mL (≈ 11.9 µM); against Staphylococcus aureus [1] it was 16 µg/mL (≈ 23.9 µM); against Klebsiella pneumoniae [2], 4 µg/mL (≈ 5.96 µM); in the test on Enterococcus faecalis [3], at least 250 µg/mL. Moreover, the MIC against Enterococcus faecalis [4] turned out to be 32 µg/mL (≈ 47.7 µM); with Klebsiella pneumoniae [5], 8 µg/mL (≈ 11.9 µM); against Staphylococcus aureus [12], 1 µg/mL (≈ 1.49 µM); in the test on Pseudomonas aeruginosa it was 8 µg/mL (≈ 11.9 µM); in the test with Escherichia coli [7], 32 µg/mL (≈ 47.7 µM); against Escherichia coli [13], 16 µg/mL (≈ 23.9 µM). Moreover, the Michaelis-Menten constant (Km) with Enterococcus [6] came out at 75 µM. Besides, the Vmax with Enterococcus [6] turned out to be 0.88 µmol/min/mg. Also, the kcat in the test on Enterococcus [6] turned out to be 0.44 s⁻¹. Moreover, the kcat/Km in the test on Enterococcus [8] amounted to 0.6 ×10⁴ /M/s.
